Data taken from ChEMBL document CHEMBL1130286, “Nicotinamide derivatives as a new class of gastric H+/K(+)-ATPase inhibitors. 1. Synthesis and structure-activity relationships of N-substituted 2-(benzhydryl- and benzylsulfinyl)nicotinamides” (J Med Chem, 1997).
Activity calls are given as the source filed them. The calls are words filed in the database; no cut-off is given here.

Experiments:
Oryctolagus cuniculus [1] = species on record: Oryctolagus cuniculus; experiment: Percent inhibition of [14C]aminopyrine (AP) accumulation stimulated by dibutyryl uM; format: functional
Procedure, shortened: (§1)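 Parietal cells were isolated from rabbit gastric tissue, and the cell-rich fraction (1-2 × 10⁷ cells/300 µL) was put in Earle's balanced salt solution. The medium held 5.6 kBq [¹⁴C]aminopyrine, 25 mM HEPES-NaOH pH 7.4, 0.2% BSA and test compound. Cells were stimulated with 1 mM dbcAMP at 37 °C for 30 min under 95% O₂/5% CO₂, then centrifuged, solubilized and scintillation-counted. Counts with 0.1 mM dinitrophenol were subtracted, and IC50 came from regression lines.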

[2] = target: Potassium-transporting ATPase (Oryctolagus cuniculus); experiment: Inhibition of [14C]aminopyrine (AP) accumulation stimulated by dibutyryl cyclic AMP in isolated rabbit parietal cells
Rattus norvegicus [3] = experiment: Percent inhibition of histamine induced gastric acid secretion in pylorus-ligated rats at 100 mg/Kg intraduodenal dose; conditions: Stomach
[4] = t1/2 is the time taken for the conversion of nicotinamides to isothiazolopyridine at pH=1.0; format: ADME
Procedure, shortened: (§2)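 Compound from a 10 µM DMSO solution was diluted into 100 mM HCl (pH 1) or pH-adjusted McIlvaine buffer (pH 3-7) containing Triton. Mixtures were incubated at 37 °C for various times. Remaining compound was measured by reversed-phase C18 HPLC (CH₃CN/10 mM phosphate pH 7.0) with UV detection at 254 nm, and half-lives were determined from these time points.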

[5] = t1/2 is the time taken for the conversion of nicotinamides to isothiazolopyridine at pH=3.0; format: ADME; procedure, shortened: as §2
[6] = target: Potassium-transporting ATPase (Sus scrofa, UniProt P19156); experiment: Inhibition of porcine gastric H+/K+ ATPase; format: tissue-based, Stomach
Chain of Potassium-transporting ATPase (P18434 whole entry): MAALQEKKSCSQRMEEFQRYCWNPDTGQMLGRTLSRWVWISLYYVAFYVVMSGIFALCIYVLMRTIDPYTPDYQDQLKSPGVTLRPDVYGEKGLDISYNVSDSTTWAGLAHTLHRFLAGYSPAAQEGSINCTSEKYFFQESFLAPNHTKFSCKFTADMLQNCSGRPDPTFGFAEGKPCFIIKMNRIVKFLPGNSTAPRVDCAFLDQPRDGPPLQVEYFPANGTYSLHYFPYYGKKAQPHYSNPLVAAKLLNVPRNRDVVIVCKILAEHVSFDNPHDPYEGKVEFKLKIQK
Chain of Potassium-transporting ATPase (P19156 whole entry): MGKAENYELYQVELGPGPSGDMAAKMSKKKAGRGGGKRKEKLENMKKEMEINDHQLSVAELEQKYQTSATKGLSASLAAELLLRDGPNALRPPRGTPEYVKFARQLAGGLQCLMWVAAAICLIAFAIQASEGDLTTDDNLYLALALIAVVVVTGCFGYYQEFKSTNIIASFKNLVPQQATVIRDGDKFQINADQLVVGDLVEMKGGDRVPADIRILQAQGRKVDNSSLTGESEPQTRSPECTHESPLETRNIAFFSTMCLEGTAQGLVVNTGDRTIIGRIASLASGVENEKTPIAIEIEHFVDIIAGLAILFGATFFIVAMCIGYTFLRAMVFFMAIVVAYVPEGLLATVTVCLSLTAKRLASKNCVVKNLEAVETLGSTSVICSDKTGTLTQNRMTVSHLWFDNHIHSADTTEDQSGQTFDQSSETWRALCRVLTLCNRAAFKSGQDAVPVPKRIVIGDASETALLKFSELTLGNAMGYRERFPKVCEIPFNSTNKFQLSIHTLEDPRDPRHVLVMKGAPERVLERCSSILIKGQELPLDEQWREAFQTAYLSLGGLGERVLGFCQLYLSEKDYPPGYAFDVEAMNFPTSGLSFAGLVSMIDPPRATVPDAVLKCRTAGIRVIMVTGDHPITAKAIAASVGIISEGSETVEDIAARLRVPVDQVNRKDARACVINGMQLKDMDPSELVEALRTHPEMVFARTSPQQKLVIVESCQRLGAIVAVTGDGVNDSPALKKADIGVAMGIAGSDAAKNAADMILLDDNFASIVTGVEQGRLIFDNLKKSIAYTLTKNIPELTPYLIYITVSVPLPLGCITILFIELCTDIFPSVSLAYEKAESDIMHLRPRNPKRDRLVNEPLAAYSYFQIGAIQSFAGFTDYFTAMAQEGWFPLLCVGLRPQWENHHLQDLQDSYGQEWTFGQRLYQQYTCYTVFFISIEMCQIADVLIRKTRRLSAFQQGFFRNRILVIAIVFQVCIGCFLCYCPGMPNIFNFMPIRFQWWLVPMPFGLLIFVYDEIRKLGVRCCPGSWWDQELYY
Procedure, shortened: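 Porcine gastric microsomes (15 µg protein) were preincubated 30 min at 37 °C with compound in 50 mM Tris-HCl pH 7.4, 4 mM MgCl₂ and 5 µg/mL gramicidin, with or without 20 mM KCl. Reaction was started with 2 mM ATP (final) and run 20 min at 37 °C, then stopped with trichloroacetic acid. Released phosphate was measured by the Sanui method. Activity was the K⁺-dependent rate, with the K⁺-free rate subtracted.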

[7] = test system: Potassium-transporting ATPase (Oryctolagus cuniculus); experiment: Percent inhibition of [14C]aminopyrine (AP) accumulation in dibutyryl cAMP stimulated rbbit parietal cells at 10 uM
Rattus norvegicus [8] = species on record: Rattus norvegicus; experiment: Inhibition of histamine induced gastric acid secretion in pylorus-ligated rats; format: functional; conditions: Stomach
Procedure, shortened: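 Male Wistar rats (~200 g) were fasted 24 h with water allowed, 4-7 per group. Under urethane (1 g/kg) the pylorus was ligated, and drug or vehicle was given intraduodenally right after ligation. Histamine (30 mg/kg) was given sc 30 min later. After 3 h, gastric juice volume was measured and acid titrated to pH 7 with 0.01 N NaOH. Total acid output versus controls gave percent inhibition.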

Oryctolagus cuniculus [9] = species on record: Oryctolagus cuniculus; experiment: Percent inhibition of [14C]aminopyrine (AP) accumulation stimulated by dibutyryl cyclic AMP in isolated rabbit parietal cells; format: functional; procedure, shortened: as §1
Oryctolagus cuniculus [10] = species on record: Oryctolagus cuniculus; experiment: Percent inhibition of [14C]aminopyrine (AP) accumulation stimulated by dibutyryl uM; Not effective; format: functional; procedure, shortened: as §1
Rattus norvegicus [11] = experiment: Percent inhibition of histamine induced gastric acid secretion in pylorus-ligated rats at 10 mg/Kg intraduodenal dose; conditions: Stomach
Rattus norvegicus [12] = experiment: Percent inhibition of histamine induced gastric acid secretion in pylorus-ligated rats at 3 mg/Kg intraduodenal dose; conditions: Stomach
[13] = t1/2 is the time taken for the conversion of nicotinamides to isothiazolopyridine at pH=5.0; format: ADME; procedure, shortened: as §2
[14] = t1/2 is the time taken for the conversion of nicotinamides to isothiazolopyridine at pH=7.0; format: ADME; procedure, shortened: as §2
Rattus norvegicus [15] = experiment: Percent inhibition of histamine induced gastric acid secretion in pylorus-ligated rats at 100 mg/Kg […] dose; Not effective; format: functional, organism-based; conditions: Stomach
Rattus norvegicus [16] = experiment: Percent inhibition of histamine induced gastric acid secretion in pylorus-ligated rats at 100 mg/Kg intraduodenal dose; Not effective; conditions: Stomach

O=C(Nc1ccccn1)c1cccnc1[S+]([O-])C(c1ccccc1)c1ccccc1 (stereo not given)
Inhibition (Oryctolagus cuniculus [1]): 8%

Cc1ccc(C(c2ccc(C)cc2)[S+]([O-])c2ncccc2C(=O)Nc2ccncc2)cc1 (stereo not given)
IC50 [2]: 1.5 µM
inhibition in vivo at 100 mg/kg (Rattus norvegicus [3]): 48.1%

COc1cc(OC)c(C[S+]([O-])c2ncccc2C(=O)Nc2ccncc2)cc1Br (stereo not given)
half-life [4]: 4.2 min
IC50 [2]: 1.9 µM
half-life [5]: 28.8 h
inhibition in vivo at 100 mg/kg (Rattus norvegicus [3]): 34.8%

COc1ccc(C[S+]([O-])c2ncccc2C(=O)Nc2ccncc2)c(OC)c1C (stereo not given)
half-life [4]: 7.2 min
IC50 [2]: 16.6 µM
half-life [5]: 11.6 h
IC50 [6]: > 100 µM

Cc1ccc2cccc(NC(=O)c3cccnc3[S+]([O-])C(c3ccccc3)c3ccccc3)c2n1 (stereo not given)
inhibition [7]: 24.4%

CCOc1ccc(C[S+]([O-])c2ncccc2C(=O)Nc2ccncc2)c(OCC)c1 (stereo not given)
half-life [4]: < 1.2 min
IC50 [2]: 0.4 µM
half-life [5]: 0.49 h
ED50 (Rattus norvegicus [8]): 11.2 mg/kg
IC50 [6]: > 100 µM

CC(C)CNC(=O)c1cccnc1[S+]([O-])C(c1ccccc1)c1ccccc1 (stereo not given)
inhibition [7]: 1.3%

CCOc1cc(OC)ccc1C[S+]([O-])c1ncccc1C(=O)Nc1ccncc1 (stereo not given)
half-life [4]: < 1.2 min
IC50 [2]: 0.45 µM
half-life [5]: 0.71 h
ED50 (Rattus norvegicus [8]): 19 mg/kg
IC50 [6]: > 100 µM

COCOc1cc(OC)ccc1C[S+]([O-])c1ncccc1C(=O)Nc1ccncc1 (stereo not given)
half-life [4]: < 1.2 min
half-life [5]: 8.25 h
inhibition in vivo at 100 mg/kg (Rattus norvegicus [3]): 37.7%
IC50 (Oryctolagus cuniculus [9]): 2.2 µM

COc1ncccc1NC(=O)c1cccnc1[S+]([O-])C(c1ccccc1)c1ccccc1 (stereo not given)
inhibition (Oryctolagus cuniculus [10]): inactive

O=C(Nc1ncccn1)c1cccnc1[S+]([O-])C(c1ccccc1)c1ccccc1 (stereo not given)
inhibition (Oryctolagus cuniculus [10]): inactive

O=C(Nc1ccccc1)c1cccnc1[S+]([O-])C(c1ccccc1)c1ccccc1 (stereo not given)
inhibition [7]: 5%

COCOCCOc1cc(OC)ccc1C[S+]([O-])c1ncccc1C(=O)Nc1ccncc1 (stereo not given)
half-life [4]: < 1.2 min
inhibition in vivo at 10 mg/kg (Rattus norvegicus [11]): 76.6%
half-life [5]: 2.75 h
inhibition in vivo at 3 mg/kg (Rattus norvegicus [12]): 14.4%
IC50 (Oryctolagus cuniculus [9]): 2 µM

COc1cc(C)c(C[S+]([O-])c2ncccc2C(=O)Nc2ccncc2)c(OC)c1 (stereo not given)
half-life [4]: < 1.2 min
IC50 [2]: 0.46 µM
half-life [5]: 0.09 h
half-life [13]: 257 min
ED50 (Rattus norvegicus [8]): 5.7 mg/kg
IC50 [6]: > 100 µM

COc1ccc2[nH]c([S+]([O-])Cc3ncc(C)c(OC)c3C)nc2c1 (stereo not given) [OMEPRAZOLE]
half-life [14]: 10.5 h
half-life [13]: 19.2 min
ED50 (Rattus norvegicus [8]): 4.1 mg/kg

O=C(NC1CCN(Cc2ccccc2)CC1)c1cccnc1[S+]([O-])C(c1ccccc1)c1ccccc1 (stereo not given)
inhibition (Rattus norvegicus [15]): inactive

COc1cc(C[S+]([O-])c2ncccc2C(=O)Nc2ccncc2)cc(OC)c1OC (stereo not given)
half-life [4]: 462 min
inhibition [7]: 11.3%

O=c1c2cccnc2sn1-c1ccccc1
IC50 [6]: 0.19 µM

COc1cc(OC)c(OC)cc1C[S+]([O-])c1ncccc1C(=O)Nc1ccncc1 (stereo not given)
half-life [4]: < 1.2 min
half-life [5]: 0.14 h
inhibition in vivo at 100 mg/kg (Rattus norvegicus [3]): 21.7%
inhibition [7]: 32.5%
IC50 [6]: > 100 µM

O=C(Nc1c2ccccc2nc2ccccc12)c1cccnc1[S+]([O-])C(c1ccccc1)c1ccccc1 (stereo not given)
inhibition [7]: 47.6%

COc1ccc(C[S+]([O-])c2ncccc2C(=O)Nc2ccncc2)c(OC)c1OC (stereo not given)
half-life [4]: 27 min
half-life [5]: 116 h
inhibition [7]: 19.6%

COc1cc(OC)c(C[S+]([O-])c2ncccc2C(=O)Nc2ccncc2)c(OC)c1 (stereo not given)
half-life [4]: < 1.2 min
IC50 [2]: 1.2 µM
half-life [5]: < 0.03 h
half-life [13]: 17.4 min
ED50 (Rattus norvegicus [8]): 6.8 mg/kg
IC50 [6]: 7.3 µM

COc1ccnc(C[S+]([O-])c2nc3ccc(OC(F)F)cc3[nH]2)c1OC (stereo not given) [PANTOPRAZOLE]
half-life [14]: 23.1 h
half-life [13]: 70.2 min

COc1ccc(C[S+]([O-])c2ncccc2C(=O)Nc2ccncc2)cc1 (stereo not given)
half-life [4]: 128 min
inhibition in vivo at 100 mg/kg (Rattus norvegicus [3]): 44.4%
inhibition [7]: 33.1%

Cc1c(OCC(F)(F)F)ccnc1C[S+]([O-])c1nc2ccccc2[nH]1 (stereo not given) [LANSOPRAZOLE]
half-life [14]: 6.08 h
half-life [13]: 16.8 min

O=C(Nc1ccncc1)c1cccnc1[S+]([O-])C(c1ccccc1)c1ccccc1 (stereo not given)
inhibition in vivo at 100 mg/kg (Rattus norvegicus [3]): 30.2%
inhibition [7]: 55%

CN(C)c1ccc(NC(=O)c2cccnc2[S+]([O-])C(c2ccccc2)c2ccccc2)cc1 (stereo not given)
inhibition [7]: 58.3%

O=C(Nc1ccc2ncccc2c1)c1cccnc1[S+]([O-])C(c1ccccc1)c1ccccc1 (stereo not given)
inhibition in vivo at 100 mg/kg (Rattus norvegicus [3]): 21.7%
inhibition [7]: 61.8%

O=C(Nc1cccc2ccccc12)c1cccnc1[S+]([O-])C(c1ccccc1)c1ccccc1 (stereo not given)
inhibition (Oryctolagus cuniculus [10]): inactive

COc1cccc(OC)c1C[S+]([O-])c1ncccc1C(=O)Nc1ccncc1 (stereo not given)
half-life [4]: 39.6 min
IC50 [2]: 26 µM
inhibition in vivo at 10 mg/kg (Rattus norvegicus [11]): 12.7%
half-life [5]: 38.5 h
inhibition in vivo at 100 mg/kg (Rattus norvegicus [3]): 60.7%
IC50 [6]: > 100 µM

Cc1ccc(C(c2ccc(C)cc2)[S+]([O-])c2ncccc2C(=O)Nc2cccc3ncccc23)cc1 (stereo not given)
inhibition in vivo at 100 mg/kg (Rattus norvegicus [3]): 30.4%
inhibition [7]: 74.1%

O=c1c2cccnc2sn1-c1ccncc1
IC50 [6]: 0.22 µM

CN(C)CCc1ccc(NC(=O)c2cccnc2[S+]([O-])C(c2ccccc2)c2ccccc2)cc1 (stereo not given)
Inhibition (Oryctolagus cuniculus [1]): 7.4%
inhibition [7]: 93.5%

O=C(Nc1cccnc1)c1cccnc1[S+]([O-])C(c1ccccc1)c1ccccc1 (stereo not given)
inhibition (Rattus norvegicus [16]): inactive
inhibition [7]: 43.7%

COc1ccc(C[S+]([O-])c2ncccc2C(=O)Nc2ccncc2)c(OCCF)c1 (stereo not given)
half-life [4]: < 1.2 min
IC50 [2]: 1.7 µM
half-life [5]: 3.3 h
ED50 (Rattus norvegicus [8]): 8.1 mg/kg
IC50 [6]: > 100 µM

O=C(Nc1nccs1)c1cccnc1[S+]([O-])C(c1ccccc1)c1ccccc1 (stereo not given)
inhibition [7]: 14.7%

COc1ccc(C[S+]([O-])c2ncccc2C(=O)Nc2ccncc2)c(OC)c1 (stereo not given)
half-life [4]: < 1.2 min
IC50 [2]: 0.59 µM
half-life [14]: > 100 h
half-life [5]: 0.84 h
half-life [13]: 2310 min
ED50 (Rattus norvegicus [8]): 4.2 mg/kg
IC50 [6]: > 100 µM

Nc1ccc(NC(=O)c2cccnc2[S+]([O-])C(c2ccccc2)c2ccccc2)cc1 (stereo not given)
inhibition [7]: 57.4%

CC(C)Cn1sc2ncccc2c1=O
IC50 [6]: 0.53 µM

Cc1cc(C)c2ccc(NC(=O)c3cccnc3[S+]([O-])C(c3ccccc3)c3ccccc3)nc2n1 (stereo not given)
inhibition (Rattus norvegicus [16]): inactive
inhibition [7]: 68.6%

COc1ccc(C[S+]([O-])c2ncccc2C(=O)Nc2ccncc2)c(OCCO)c1 (stereo not given)
half-life [4]: < 1.2 min
IC50 [2]: 59 µM
half-life [5]: 1.78 h

O=C(Nc1cnccn1)c1cccnc1[S+]([O-])C(c1ccccc1)c1ccccc1 (stereo not given)
inhibition (Oryctolagus cuniculus [10]): inactive
